The test system of data set [1] is Rattus norvegicus. Nature of the data set: Increase in allograft survival in stringent Dark Agouti to Lewis rat heterotopic vascular heart allotransplantation model assessed as allograft mean survival time at 0.3 mg/kg, po qd (reference value: 6 days). Format: functional.
Data set [2] can be described thus: Solubility in pH 6.8 buffer. It is filed as physicochemical.
Data set [3] deals with Rattus norvegicus. Nature of the data set: Reduction in peripheral blood lymphocytes in Lewis rat assessed as remaining circulating lymphocytes level at 30 mg/kg, po administered as single dose measured 24 hrs post dose by automated hematology analyzer. Format: functional. The gist of the method:
(§1)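 Male Lewis rats receive a single oral dose of compound or vehicle, freshly made in 30% PEG200/buffer. Blood (<200 μL) is drawn by sublingual puncture under isoflurane 5% v/v at baseline and later time points. Lymphocytes are counted on an automated hematology analyzer, and each animal's change is expressed as percent of its own pre-treatment baseline.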

Data set [4] concerns Rattus norvegicus. Nature of the data set: Reduction in peripheral blood lymphocytes in Lewis rat assessed as remaining circulating lymphocytes level at 30 mg/kg, po administered as single dose measured 14 hrs post dose by automated hematology analyzer. Format: functional. The gist of the method:
as §1

The test system of data set [5] is Rattus norvegicus. Nature of the data set: Reduction in peripheral blood lymphocytes in Lewis rat assessed as remaining circulating lymphocytes level at 100 mg/kg, po administered as single dose measured 14 hrs post dose by automated hematology analyzer. It is filed as functional. The gist of the method:
as §1

In data set [6] the target is T1, Sphingosine 1-phosphate receptor 1 (Homo sapiens, UniProt P21453). Nature of the data set: Antagonist activity at human S1P1R receptor expressed in CHO cell membranes by [35S]GTPgamma binding assay. Format: functional. The method, boiled down:
(§2)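 Membranes from CHO clones stably expressing human S1P1 (1−5 μg/well), with S1P2–S1P5 handled comparably. Compound preincubated 15 min, then S1P (4 nM final) and GTPγ³⁵S (0.2 nM final) added. Shaken 120 min at room temperature, then SPA counting. Eight concentrations in duplicate; IC₅₀ from curve fit, mean of ≥3 determinations ± SEM.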

The target in data set [7] is T2, Sphingosine 1-phosphate receptor 5 (Homo sapiens, UniProt Q9H228). Nature of the data set: Agonist activity at human S1P5R receptor expressed in CHO cell membranes by [35S]GTPgamma binding assay. Format: functional.
Data set [8] deals with T3, Sphingosine 1-phosphate receptor 4 (Homo sapiens, UniProt O95977).
T3 sequence (O95977 whole entry): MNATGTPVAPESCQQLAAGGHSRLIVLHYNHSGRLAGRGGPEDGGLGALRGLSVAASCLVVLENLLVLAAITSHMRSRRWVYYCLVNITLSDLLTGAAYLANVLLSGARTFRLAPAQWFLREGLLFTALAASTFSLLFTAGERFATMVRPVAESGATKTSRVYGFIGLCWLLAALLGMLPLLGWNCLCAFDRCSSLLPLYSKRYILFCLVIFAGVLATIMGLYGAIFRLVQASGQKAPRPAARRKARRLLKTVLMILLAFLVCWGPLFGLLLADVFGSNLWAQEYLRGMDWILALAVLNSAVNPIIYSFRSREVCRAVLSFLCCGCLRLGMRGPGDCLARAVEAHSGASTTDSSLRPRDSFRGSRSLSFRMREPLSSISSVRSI
Nature of the data set: Agonist activity at human S1P4R receptor expressed in CHO cell membranes by [35S]GTPgamma binding assay. Format: functional.

Data set [9] concerns the target T4, Sphingosine 1-phosphate receptor 3 (Homo sapiens, UniProt Q99500). Nature of the data set: Agonist activity at human S1P3R receptor expressed in CHO cell membranes by [35S]GTPgamma binding assay. It is filed as functional.
In data set [10] the target is T5, Sphingosine 1-phosphate receptor 2 (Homo sapiens, UniProt O95136). Nature of the data set: Agonist activity at human S1P2R receptor expressed in CHO cell membranes by [35S]GTPgamma binding assay. It is filed as functional.
Data set [11] deals with T1, Sphingosine 1-phosphate receptor 1. Nature of the data set: Agonist activity at human S1P1R receptor expressed in CHO cell membranes by [35S]GTPgamma binding assay. Format: functional.
Data set [12] deals with T2, Sphingosine 1-phosphate receptor 5. Nature of the data set: Antagonist activity at human S1P5R receptor expressed in CHO cell membranes by [35S]GTPgamma binding assay. Format: functional. The gist of the method:
as §2

In data set [13] the target is T3, Sphingosine 1-phosphate receptor 4. Nature of the data set: Antagonist activity at human S1P4R receptor expressed in CHO cell membranes by [35S]GTPgamma binding assay. It is filed as functional. The gist of the method: as §2
Data set [14] concerns the target T4, Sphingosine 1-phosphate receptor 3. Nature of the data set: Antagonist activity at human S1P3R receptor expressed in CHO cell membranes by [35S]GTPgamma binding assay. Format: functional. The gist of the method:
as §2

For data set [15], the target named is T5, Sphingosine 1-phosphate receptor 2. Nature of the data set: Antagonist activity at human S1P2R receptor expressed in CHO cell membranes by [35S]GTPgamma binding assay. It is filed as functional. The method, boiled down:
as §2

The target of data set [16] is T1, Sphingosine 1-phosphate receptor 1. Nature of the data set: Competitive binding affinity to human S1P1R receptor expressed in CHO cell membranes by Schild plot analysis.
Data set [17] concerns Rattus norvegicus. Nature of the data set: Reduction in peripheral blood lymphocytes in Lewis rat assessed as remaining circulating lymphocytes level at 100 mg/kg, po administered as single dose measured 12 hrs post dose by automated hematology analyzer. Format: functional. The gist of the method: as §1
Data set [18] has as its system Rattus norvegicus. Nature of the data set: Increase in allograft survival in stringent Dark Agouti to Lewis rat heterotopic vascular heart allotransplantation model assessed as allograft mean survival time at 0.1 mg/kg, po qd co-treated with 0.3 mg/kg, qd everolimus. Format: functional.
In data set [19] the test system is Rattus norvegicus. Nature of the data set: Increase in allograft survival in stringent Dark Agouti to Lewis rat heterotopic vascular heart allotransplantation model assessed as allograft mean survival time at 0.1 mg/kg, po qd co-treated with 10 mg/kg, po bid sotrastaurin. It is filed as functional.
The subject of data set [20] is Rattus norvegicus. Nature of the data set: Increase in allograft survival in stringent Dark Agouti to Lewis rat heterotopic vascular heart allotransplantation model assessed as allograft mean survival time at 10 mg/kg, po bid (reference value: 6 days). Format: functional. The gist of the method: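 Hearts from DA donors were transplanted into Lewis recipients, with dosing starting 3 days pre-transplant. The PKC inhibitor was given po b.i.d., mixed in D-glucose and dissolved in PEG400, distilled water and 0.1 M aqueous HCl. Vehicle controls were dosed po b.i.d. Endpoint was graft survival to rejection or predefined termination, reported as median days. Histology used H&E and trichrome with acute rejection scoring.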

The test system of data set [21] is Rattus norvegicus. Nature of the data set: Reduction in peripheral blood lymphocytes in Lewis rat assessed as remaining circulating lymphocytes level at 100 mg/kg, po administered as single dose measured 8 hrs post dose by automated hematology analyzer. It is filed as functional. The gist of the method: as §1
Data set [22] has as its system Rattus norvegicus. Nature of the data set: Reduction in peripheral blood lymphocytes in Lewis rat assessed as remaining circulating lymphocytes level at 100 mg/kg, po administered as single dose measured 14 to 48 hrs post dose by automated hematology analyzer.
Data set [23] has as its system Rattus norvegicus. Nature of the data set: Reduction in peripheral blood lymphocytes in Lewis rat assessed as remaining circulating lymphocytes level at 100 mg/kg, po administered as single dose measured 24 hrs post dose by automated hematology analyzer. Format: functional. The gist of the method:
as §1

≈ marks a conversion by molar mass, not a printed value. Calls of active or inactive are those of the source. No cut-off for these calls is given here.

T1 sequence (P21453 whole entry): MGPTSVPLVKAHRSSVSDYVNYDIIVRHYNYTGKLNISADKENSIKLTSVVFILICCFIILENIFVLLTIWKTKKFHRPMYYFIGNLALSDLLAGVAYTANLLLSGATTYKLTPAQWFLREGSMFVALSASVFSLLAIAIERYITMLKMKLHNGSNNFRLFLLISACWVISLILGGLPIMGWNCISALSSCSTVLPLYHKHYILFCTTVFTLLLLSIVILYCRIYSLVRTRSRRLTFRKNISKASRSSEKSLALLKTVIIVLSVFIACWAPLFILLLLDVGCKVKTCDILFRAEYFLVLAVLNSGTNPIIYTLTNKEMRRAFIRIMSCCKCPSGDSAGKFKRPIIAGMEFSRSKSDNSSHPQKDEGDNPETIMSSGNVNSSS
T5 sequence (O95136 whole entry): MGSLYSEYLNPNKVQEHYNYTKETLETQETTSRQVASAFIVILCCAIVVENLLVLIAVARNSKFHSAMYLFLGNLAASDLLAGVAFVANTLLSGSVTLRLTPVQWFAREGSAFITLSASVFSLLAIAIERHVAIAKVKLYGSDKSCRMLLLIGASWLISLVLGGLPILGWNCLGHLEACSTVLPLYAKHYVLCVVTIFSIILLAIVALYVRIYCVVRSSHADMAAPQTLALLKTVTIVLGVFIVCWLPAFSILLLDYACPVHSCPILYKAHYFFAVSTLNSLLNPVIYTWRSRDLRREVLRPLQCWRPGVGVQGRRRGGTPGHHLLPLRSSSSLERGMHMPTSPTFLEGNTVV
T2 sequence (Q9H228 whole entry): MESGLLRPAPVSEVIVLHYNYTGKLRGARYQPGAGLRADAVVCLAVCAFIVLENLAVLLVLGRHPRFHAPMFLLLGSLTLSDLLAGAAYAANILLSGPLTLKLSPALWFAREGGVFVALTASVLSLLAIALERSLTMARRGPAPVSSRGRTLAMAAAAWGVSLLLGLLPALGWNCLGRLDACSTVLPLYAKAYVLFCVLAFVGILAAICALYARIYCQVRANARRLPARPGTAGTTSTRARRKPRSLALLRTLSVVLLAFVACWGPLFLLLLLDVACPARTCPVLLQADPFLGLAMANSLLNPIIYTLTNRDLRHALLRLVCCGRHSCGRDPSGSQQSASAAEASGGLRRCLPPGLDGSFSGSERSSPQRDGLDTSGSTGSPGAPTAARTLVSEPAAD
T4 sequence (Q99500 whole entry): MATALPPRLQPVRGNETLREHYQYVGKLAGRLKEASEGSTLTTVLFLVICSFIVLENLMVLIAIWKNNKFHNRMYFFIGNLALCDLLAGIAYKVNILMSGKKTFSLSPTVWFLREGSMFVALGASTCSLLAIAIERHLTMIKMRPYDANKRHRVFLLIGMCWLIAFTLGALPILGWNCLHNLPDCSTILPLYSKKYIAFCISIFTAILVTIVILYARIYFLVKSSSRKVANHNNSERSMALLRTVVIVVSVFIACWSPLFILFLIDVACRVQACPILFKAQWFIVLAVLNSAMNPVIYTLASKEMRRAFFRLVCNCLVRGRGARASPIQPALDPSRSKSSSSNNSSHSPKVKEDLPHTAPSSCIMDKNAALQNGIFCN

On to `CO[C@H]1C[C@@H]2CC[C@@H](C)[C@@](O)(O2)C(=O)C(=O)N2CCCC[C@H]2C(=O)O[C@H]([C@H](C)C[C@@H]2CC[C@@H](OCCO)[C@H](OC)C2)CC(=O)[C@H](C)/C=C(\C)[C@@H](O)[C@@H](OC)C(=O)[C@H](C)C[C@H](C)/C=C/C=C/C=C/1C` [EVEROLIMUS], for which the MST in data set [1] stood at 7 days.

What is called solubility is the concentration that dissolves in the medium under given conditions. Low readings indicate little dissolved substance, high ones much dissolved substance. With `CCOC(=O)[C@H](CCN(C)C)N(C)C(=O)c1c(C)cc(-c2cccc(NS(=O)(=O)c3cc(C)c(Cl)cc3C)c2)cc1C`, the solubility in data set [2] is under 4 µM. Besides, the results for the Activity in data set [3] and in data set [4] were 48% and 28%, respectively.

Turning to `COC(=O)[C@H](CN(C)C)N(C)C(=O)c1c(C)cc(-c2cccc(NS(=O)(=O)c3cc(C)c(Cl)cc3C)c2)cc1C`, the Activity in [5] is recorded as 37%. In data set [2], the solubility is under 4 µM.

On to `COC(=O)[C@H](CCN)NC(=O)c1c(C)cc(-c2cccc(NS(=O)(=O)c3cc(C)c(Cl)cc3C)c2)cc1C`, for which the Activity in data set [5] was 76%.

By IC50 is commonly meant the concentration that inhibits the measured activity by half. High values mean lower potency, low ones higher potency. A word on the EC50: it is the concentration giving half of the maximal effect. A low value points to greater potency. As usually defined, the Kd is the concentration at which binding is half-saturated. Higher therefore signals a looser complex. As for `Cc1cc(S(=O)(=O)Nc2cccc(-c3cc(C)c(C(=O)N(C)[C@@H](CCN(C)C)C(=O)O)c(C)c3)c2)c(C)cc1Cl`, the IC50 in [6] was 3.4 nM; in [12], 978 nM; in data set [13] it was over 10000 nM; in data set [14], 802 nM; in data set [15], over 10000 nM. For the same molecule, the EC50 in data set [7] is over 10000 nM; in [8], 1200 nM; in data set [9], over 10000 nM; in data set [10], over 10000 nM; in data set [11], over 10000 nM. For the same molecule, the Kd in data set [16] stood at 0.67 nM.

As for `COC(=O)[C@H](C)NC(=O)c1c(C)cc(-c2cccc(NS(=O)(=O)c3cc(C)c(Cl)cc3C)c2)cc1C`, the Activity in data set [5] came out at 24%.

Consider `Cc1cc(S(=O)(=O)Nc2cccc(-c3cc(C)c(C(=O)N(C)[C@@H](C)C(=O)O)c(C)c3)c2)c(C)cc1Cl`, for which the Activity in data set [17] was found to be 19%. Besides, in data set [6], the IC50 stood at 6.1 nM.

`Cc1cc(S(=O)(=O)Nc2cccc(-c3cc(C)c(C(=O)N(C)[C@@H](C)C(=O)OCCN(C)C)c(C)c3)c2)c(C)cc1Cl` gave a solubility in data set [2] of 15 µM (≈ 9 µg/mL). Further, the Activity in data set [3] stood at 49%; in data set [4], 25%.

For `Cc1cc(S(=O)(=O)Nc2cccc(-c3cc(C)c(C(=O)N(C)[C@H](CCN(C)C)C(=O)O)c(C)c3)c2)c(C)cc1Cl`, in data set [6], the IC50 was 20 nM.

Regarding `COC(=O)[C@H](C)N(C)C(=O)c1c(C)cc(-c2cccc(NS(=O)(=O)c3cc(C)c(Cl)cc3C)c2)cc1C`, the Activity in data set [5] is listed as 21%. Besides, the solubility in data set [2] is under 4 µM.

As to `CCCCCCCCc1ccc(CCC(N)(CO)CO)cc1` [FINGOLIMOD], the figures for the MST in data set [18] and in data set [19] were 38 days and over 68.5 days, respectively.

Turning to `Cc1cc(S(=O)(=O)Nc2cccc(-c3cc(C)c(C(=O)N(C)[C@@H](CN(C)C)C(=O)O)c(C)c3)c2)c(C)cc1Cl`, in [6], the 50% inhibitory concentration (IC50) was 8.4 nM.

As to `CN1CCN(c2nc(C3=C(c4c[nH]c5ccccc45)C(=O)NC3=O)c3ccccc3n2)CC1` [SOTRASTAURIN], the MST in data set [20] turned out to be 7 days.

As to `Cc1cc(S(=O)(=O)Nc2cccc(-c3cc(C)c(C(=O)N[C@@H](C)C(=O)O)c(C)c3)c2)c(C)cc1Cl`, in data set [21], the Activity was found to be 20%. This molecule also yielded an IC50 in [6] of 2.6 nM.

Turning to `Cc1cc(S(=O)(=O)Nc2cccc(-c3cc(C)c(C(=O)N[C@H]4CCNC4=O)c(C)c3)c2)c(C)cc1Cl`, in data set [22], the outcome was inactive.

As to `Cc1cc(S(=O)(=O)Nc2cccc(-c3cc(C)c(C(=O)N[C@@H](CCN(C)C)C(=O)O)c(C)c3)c2)c(C)cc1Cl`, in data set [6], the IC50 stood at 12 nM.

`Cc1cc(S(=O)(=O)Nc2cccc(-c3cc(C)c(C(=O)N[C@@H](CCN)C(=O)O)c(C)c3)c2)c(C)cc1Cl` yielded an IC50 in data set [6] of 2.1 nM.

On to `COC(=O)[C@H](CCN(C)C)NC(=O)c1c(C)cc(-c2cccc(NS(=O)(=O)c3cc(C)c(Cl)cc3C)c2)cc1C`, for which the Activity worked out at 15% in [5] and 24% in data set [23].

Consider `COC(=O)[C@@H](CCN(C)C)N(C)C(=O)c1c(C)cc(-c2cccc(NS(=O)(=O)c3cc(C)c(Cl)cc3C)c2)cc1C`, for which, in [4], the Activity came to 67%.

For the origin of these results see ChEMBL document CHEMBL2176995, “An oral sphingosine 1-phosphate receptor 1 (S1P(1)) antagonist prodrug with efficacy in vivo: discovery, synthesis, and evaluation” (J Med Chem, 2012).
